Results: ChEMBL document CHEMBL4184236, “Design, synthesis and biological evaluation of matrine derivatives as potential anticancer agents” (Bioorg Med Chem Lett, 2018)

Experiments:
[1] = test system: SMMC-7721; test: Induction of apoptosis in human SMMC7721 cells incubated for 24 hrs by Annexin V-FITC/PI dual staining based flow cytometry; format: functional, cell-based
Summary of the method: (§1)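 CNE2 and SMMC-7721 cells were treated for 24 h at 0, 5, 10 or 30 µM, or at 0, 10, 20 or 50 µM depending on compound. Cells were stained with Annexin V-FITC/propidium iodide and quantified by flow cytometry. Apoptotic cells were counted as AV+/PI− (lower right) plus AV+/PI+ (upper right) quadrants.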

[2] = test system: CNE-2; test: Induction of cell cycle arrest in human CNE2 cells assessed as accumulation at G0-G1 phase at 5 uM incubated for 24 hrs by propidium iodide staining based flow cytometry (reference value: 69.3%); format: functional
[3] = test system: CNE-2; test: Induction of cell cycle arrest in human CNE2 cells assessed as accumulation at G2/M phase at 30 uM incubated for 24 hrs by propidium iodide staining based flow cytometry (reference value: 19.8%); format: functional
[4] = test system: SMMC-7721; test: Induction of cell cycle arrest in human SMMC7721 cells assessed as accumulation at G0-G1 phase at 5 uM incubated for 24 hrs by propidium iodide staining based flow cytometry (reference value: 64.1%); format: functional
[5] = test system: A549; test: Anticancer activity against human A549 cells assessed as reduction in cell viability incubated for 48 hrs MTT assay; format: functional, cell-based; conditions: A549, 48 h
Summary of the method: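 MTT assay on human hepatocarcinoma SMMC-7721, lung carcinoma A549 and nasopharyngeal carcinoma CNE2 cells, with matrine as comparator and cisplatin as positive control. IC50 is the concentration that lowers optical density of treated cells by 50% versus untreated cells, given as the mean ± SD of three experiments.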

[6] = test system: SMMC-7721; test: Induction of apoptosis in human SMMC7721 cells assessed as necrotic cells level at 5 uM incubated for 24 hrs by Annexin V-FITC/PI dual staining based flow cytometry (reference value: 2.47%); format: functional; summary of the method: as §1
[7] = test system: CNE-2; test: Induction of cell cycle arrest in human CNE2 cells assessed as accumulation at G2/M phase at 5 uM incubated for 24 hrs by propidium iodide staining based flow cytometry (reference value: 19.8%); format: functional
[8] = test system: SMMC-7721; test: Induction of cell cycle arrest in human SMMC7721 cells assessed as accumulation at G2/M phase at 30 uM incubated for 24 hrs by propidium iodide staining based flow cytometry (reference value: 18.4%); format: functional
[9] = test system: SMMC-7721; test: Induction of apoptosis in human SMMC7721 cells assessed as early apoptotic cells level at 5 uM incubated for 24 hrs by Annexin V-FITC/PI dual staining based flow cytometry (reference value: 1.36%); format: functional; summary of the method: as §1
[10] = test system: SMMC-7721; test: Induction of apoptosis in human SMMC7721 cells assessed as viable cells level at 30 uM incubated for 24 hrs by Annexin V-FITC/PI dual staining based flow cytometry (reference value: 95.3%); format: functional; summary of the method: as §1
[11] = test system: CNE-2; test: Induction of apoptosis in human CNE2 cells assessed as viable cells level at 30 uM incubated for 24 hrs by Annexin V-FITC/PI dual staining based flow cytometry (reference value: 91.6%); format: functional; summary of the method: as §1
[12] = test system: SMMC-7721; test: Induction of cell cycle arrest in human SMMC7721 cells assessed as accumulation at G2/M phase at 5 uM incubated for 24 hrs by propidium iodide staining based flow cytometry (reference value: 18.4%); format: functional
[13] = test system: CNE-2; test: Induction of cell cycle arrest in human CNE2 cells assessed as accumulation at G2/M phase at 10 uM incubated for 24 hrs by propidium iodide staining based flow cytometry (reference value: 19.8%); format: functional
[14] = test system: CNE-2; test: Induction of apoptosis in human CNE2 cells assessed as viable cells level at 10 uM incubated for 24 hrs by Annexin V-FITC/PI dual staining based flow cytometry (reference value: 91.6%); format: functional; summary of the method: as §1
[15] = test system: SMMC-7721; test: Induction of apoptosis in human SMMC7721 cells assessed as viable cells level at 10 uM incubated for 24 hrs by Annexin V-FITC/PI dual staining based flow cytometry (reference value: 95.3%); format: functional; summary of the method: as §1
[16] = test system: CNE-2; test: Induction of apoptosis in human CNE2 cells assessed as necrotic cells level at 5 uM incubated for 24 hrs by Annexin V-FITC/PI dual staining based flow cytometry (reference value: 3.43%); format: functional; summary of the method: as §1
[17] = test system: SMMC-7721; test: Induction of cell cycle arrest in human SMMC7721 cells assessed as accumulation at subG1 phase at 5 uM incubated for 24 hrs by propidium iodide staining based flow cytometry (reference value: 0.33%); format: functional
[18] = test system: SMMC-7721; test: Induction of apoptosis in human SMMC7721 cells assessed as late apoptotic cells level at 30 uM incubated for 24 hrs by Annexin V-FITC/PI dual staining based flow cytometry (reference value: 0.88%); format: functional; summary of the method: as §1
[19] = test system: SMMC-7721; test: Induction of apoptosis in human SMMC7721 cells assessed as early apoptotic cells level at 10 uM incubated for 24 hrs by Annexin V-FITC/PI dual staining based flow cytometry (reference value: 1.36%); format: functional; summary of the method: as §1
[20] = test system: CNE-2; test: Induction of cell cycle arrest in human CNE2 cells assessed as accumulation at G0-G1 phase at 10 uM incubated for 24 hrs by propidium iodide staining based flow cytometry (reference value: 69.3%); format: functional
[21] = test system: CNE-2; test: Induction of apoptosis in human CNE2 cells assessed as late apoptotic cells level at 5 uM incubated for 24 hrs by Annexin V-FITC/PI dual staining based flow cytometry (reference value: 1.37%); format: functional; summary of the method: as §1
[22] = test system: CNE-2; test: Induction of apoptosis in human CNE2 cells incubated for 24 hrs by Annexin V-FITC/PI dual staining based flow cytometry; format: functional, cell-based; summary of the method: as §1
[23] = test system: CNE-2; test: Induction of apoptosis in human CNE2 cells assessed as early apoptotic cells level at 5 uM incubated for 24 hrs by Annexin V-FITC/PI dual staining based flow cytometry (reference value: 3.56%); format: functional; summary of the method: as §1
[24] = test system: CNE-2; test: Induction of cell cycle arrest in human CNE2 cells assessed as accumulation at G2/M phase incubated for 24 hrs by propidium iodide staining based flow cytometry; format: functional
[25] = test system: SMMC-7721; test: Induction of cell cycle arrest in human SMMC7721 cells assessed as accumulation at S phase at 30 uM incubated for 24 hrs by propidium iodide staining based flow cytometry (reference value: 17.2%); format: functional
[26] = test system: CNE-2; test: Induction of cell cycle arrest in human CNE2 cells assessed as accumulation at S phase at 5 uM incubated for 24 hrs by propidium iodide staining based flow cytometry (reference value: 10.3%); format: functional
[27] = test system: CNE-2; test: Induction of cell cycle arrest in human CNE2 cells assessed as accumulation at subG1 phase at 5 uM incubated for 24 hrs by propidium iodide staining based flow cytometry (reference value: 0.55%); format: functional
[28] = test system: CNE-2; test: Induction of cell cycle arrest in human CNE2 cells assessed as accumulation at subG1 phase at 30 uM incubated for 24 hrs by propidium iodide staining based flow cytometry (reference value: 0.55%); format: functional
[29] = test system: SMMC-7721; test: Induction of cell cycle arrest in human SMMC7721 cells assessed as accumulation at G0-G1 phase at 10 uM incubated for 24 hrs by propidium iodide staining based flow cytometry (reference value: 64.1%); format: functional
[30] = test system: SMMC-7721; test: Induction of apoptosis in human SMMC7721 cells assessed as viable cells level at 5 uM incubated for 24 hrs by Annexin V-FITC/PI dual staining based flow cytometry (reference value: 95.3%); format: functional; summary of the method: as §1
[31] = test system: CNE-2; test: Induction of apoptosis in human CNE2 cells assessed as early apoptotic cells level at 30 uM incubated for 24 hrs by Annexin V-FITC/PI dual staining based flow cytometry (reference value: 3.56%); format: functional; summary of the method: as §1

- IC50 [5]: 8.05 µM
SMILES: COc1cc(Cn2cccc2/C=C2\CC[C@@H]3[C@H]4CCCN5CCC[C@@H](CN3C2=O)[C@@H]45)cc(OC)c1
- Activity [1]: Dose-dependent effect
- Activity [2]: 55.2%
- Activity [3]: 81.1%
- Activity [4]: 63%
- Activity [6]: 4.04%
- Activity [7]: 29.5%
- Activity [8]: 79.1%
- Activity [9]: 13.8%
- Activity [10]: 46.3%
- Activity [11]: 43%
- Activity [12]: 24.1%
- Activity [13]: 89.4%
- Activity [14]: 60.7%
- Activity [15]: 32.8%
- Activity [16]: 2.58%
- Activity [17]: 4.95%
- Activity [18]: 17%
- Activity [19]: 42%
- Activity [20]: 3.93%
- Activity [21]: 3.17%
- Activity [22]: Dose-dependent effect
- Activity [23]: 8.79%
- Activity [24]: Dose-dependent effect
- Activity [25]: 9.28%
- Activity [26]: 11%
- Activity [27]: 5.06%
- Activity [28]: 4.2%
- Activity [29]: 5.61%
- Activity [30]: 78.1%
- Activity [31]: 34.6%
